The values that follow come from ChEMBL document CHEMBL1150208, “Production of anti-tumor-promoting iridoid glucosides in Genipa americana and its cell cultures” (J Nat Prod, 1991).

What all share (assay type): cell-based
For data set [1], the system named is Raji. Kind of data set: Inhibition of TPA-induced EBV-early antigen activation in human Raji cells assessed as EA activation at 100 molar ratio after 48 hrs relative to TPA. The following applies: human gammaherpesvirus 4. The method, boiled down:
(§1)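 EBV early antigen activation was induced in Raji cells with TPA (32 pmol) and n-butyrate. Test substance was dosed as a molar ratio to TPA in 0.25% phosphate buffer (pH 7.2) for 48 h. Activation is expressed as % of the TPA-only positive control (=100), reported as mean ± SD.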

A short description of data set [2]: Cytotoxicity against human Raji cells assessed as cell viability at 100 molar ratio after 48 hrs by trypan blue assay. Conditions: read-out: Activity. The method, boiled down: (§2)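 Raji cells were treated together with TPA (32 pmol), n-butyrate and test substance in 0.25% phosphate buffer solution (pH 7.2). Dose is expressed as molar ratio to TPA. After 48 h, cells were stained with Trypan Blue and surviving cells were counted to give viability %.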

Data set [3] in a line: Cytotoxicity against human Raji cells assessed as cell viability at 1000 molar ratio after 48 hrs by trypan blue assay. The following applies: read-out: Activity. The method, boiled down:
as §2

For data set [4], the system named is Raji. Kind of data set: Inhibition of TPA-induced EBV-early antigen activation in human Raji cells assessed as EA activation at 1000 molar ratio after 48 hrs relative to TPA. Conditions: human gammaherpesvirus 4. Summed up: as §1
Data set [5] concerns Raji. Kind of data set: Inhibition of TPA-induced EBV-early antigen activation in human Raji cells assessed as EA activation at 500 molar ratio after 48 hrs relative to TPA. Conditions: human gammaherpesvirus 4. The method, boiled down: as §1
Data set [6] has as its system Raji. Kind of data set: Inhibition of TPA-induced EBV-early antigen activation in human Raji cells assessed as EA activation at 10 molar ratio after 48 hrs relative to TPA. Conditions: human gammaherpesvirus 4. Summed up: as §1

As for `CC1=C(/C=C/C(C)=C/C=C/C(C)=C/C(=O)O)C(C)(C)CCC1` [TRETINOIN], in data set [1], the EA activation relative to TPA control amounted to 67%. The viability at 48 h, 100 molar ratio in data set [2] was 40%. Further, in data set [3], the viability at 48 h, 1000 molar ratio stood at 10%. Besides, in data set [4], the EA activation (% of TPA-only control) came out at 30%.
With `COC(=O)C1=CO[C@@H](O[C@@H]2O[C@H](CO)[C@@H](O)[C@H](O)[C@H]2O)[C@@H]2C(CO)=CC[C@H]12` [GENIPOSIDE], the EA activation relative to TPA control in data set [1] came out at 100%. The EA activation (% of TPA control) in data set [5] was determined as 91%. In data set [3], the viability at 48 h, 1000 molar ratio was found to be 80%. Also, the EA activation (% of TPA-only control) in data set [4] stood at 62.4%. Further, the EBV-EA activation (% of TPA control) in data set [6] came to 100%.
Regarding `COC(=O)C1=CO[C@@H](O[C@@H]2O[C@H](CO)[C@@H](O)[C@H](O)[C@H]2O)[C@H]2[C@@H]1C=C[C@@]2(O)CO` [GARDENOSIDE], the EA activation relative to TPA control in data set [1] was 100%. For the same molecule, the EA activation (% of TPA control) in data set [5] came to 100%. Further, the viability at 48 h, 1000 molar ratio in data set [3] turned out to be 80%. For the same molecule, the EA activation (% of TPA-only control) in data set [4] came to 92.6%. Further, the EBV-EA activation (% of TPA control) in data set [6] worked out at 100%.
With `O=CC1=CO[C@@H](O[C@@H]2O[C@H](CO)[C@@H](O)[C@H](O)[C@H]2O)[C@@H]2C(CO)=CC[C@H]12` [TARENNOSIDE], the EA activation relative to TPA control in data set [1] was 88.1%. Further, in data set [5], the EA activation (% of TPA control) was 72.8%. Further, the viability at 48 h, 1000 molar ratio in data set [3] was found to be 80%. Besides, in data set [4], the EA activation (% of TPA-only control) is 30.5%. Besides, in data set [6], the EBV-EA activation (% of TPA control) was 100%.
As for `O=C(O)C1=CO[C@@H](O[C@@H]2O[C@H](CO)[C@@H](O)[C@H](O)[C@H]2O)[C@@H]2C(CO)=CC[C@H]12` [GENIPOSIDIC ACID], the EA activation relative to TPA control in data set [1] worked out at 91.8%. The EA activation (% of TPA control) in data set [5] was determined as 80.5%. The viability at 48 h, 1000 molar ratio in data set [3] stood at 80%. Moreover, the EA activation (% of TPA-only control) in data set [4] was 34.8%. In addition, the EBV-EA activation (% of TPA control) in data set [6] was determined as 100%.
For `COC(=O)C1=CO[C@@H](O)[C@@H]2C(CO)=CC[C@H]12` [GENIPIN] the same measures were 64.2%, 44.2%, 80%, 11.5% and 100%.
